Reference: ChEMBL document CHEMBL1671820, “Incorporation of basic side chains into cryptolepine scaffold: structure-antimalarial activity relationships and mechanistic studies” (J Med Chem, 2011)
Activity calls are given as the source filed them. The rule behind the calls is not given here.

What was measured:
[1] = tested on: Plasmodium falciparum; assay: Antiplasmodial activity against chloroquine-sensitive ring stage Plasmodium falciparum 3D7 infected in human red blood cells after 48 hrs; assay type: functional, organism-based; details: 3D7, 48 h
[2] = tested on: Plasmodium berghei; assay: Antiplasmodial activity against GFP-expressing liver stage Plasmodium berghei sporozoites infected in human Huh-7 cells at 5 uM by fluorescence activated cell sorting based method; assay type: functional, organism-based
Method in brief: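 Huh7 human hepatoma cells infected with GFP-expressing P. berghei sporozoites, compound at 5 μM. Read-out by FACS: invasion as % GFP-positive cells 2 h after sporozoite addition; development as GFP fluorescence intensity of positive cells at 48 h. Cells trypsinized for 5 min at 37 C, then resuspended in 2% FCS/PBS before analysis.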

[3] = Selectivity index, ratio of IC50 for african green monkey Vero cells to IC50 for chloroquine-resistant ring stage Plasmodium falciparum W2; assay type: toxicity, cell-based; details: read-out: Ratio IC50
Method in brief: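 Vero IC50 divided by W2 IC50. Vero: 15000 cells/well adhered overnight, then log dilutions from 30 mg/mL DMSO stock for 48 h. MTT 0.5 mg/mL final for 2 h at 37 C, formazan dissolved in 95% ethanol, A570 read against DMSO vehicle as 100% viability. W2: 48 h YOYO-1 flow-cytometric growth assay in human erythrocytes.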

[4] = tested on: Nucleic Acid; assay: Binding affinity to DNA assessed as quenching fluorescence intensity by UV-visible spectrophotometry; assay type: nucleic-acid assay
[5] = Inhibition of Plasmodium falciparum falcipain 3
[6] = tested on: Vero; assay: Cytotoxicity against african green monkey Vero cells after 48 hrs by MTT assay; assay type: cell-based; details: Chlorocebus sabaeus
Method in brief: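 Vero monkey kidney cells in DMEM with 10% FBS at 37 C, 7% CO2; seeded 15000 cells/well and adhered overnight. Log dilutions from 30 mg/mL DMSO stock, 48 h exposure. MTT at 0.5 mg/mL final for 2 h; formazan dissolved in 95% ethanol, read at 570 nm. Viability relative to DMSO-medium wells; IC50 from concentration–viability curve; doxorubicin as standard.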

[7] = Inhibition of hematin assessed as quenching fluorescence intensity at 1:1 drug-hematin ratio by UV-visible titration; assay type: functional; details: dose or concentration not given here
[8] = Drug uptake in Plasmodium falciparum infected in human erythrocyte food vacuoles at 5 uM after 3 hrs by fluorescence microscopy; assay type: ADME, cell-based
Method in brief: (§1)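 Human erythrocyte P. falciparum culture at 1.9% parasitemia, given 5 μM compound or DMSO solvent control for 3 h at room temperature in the dark. Washed gently with PBS, placed on poly-Lys-coated coverslips and imaged directly by phase contrast and fluorescence microscopy, 100× oil objective.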

[9] = tested on: Nucleic Acid; assay: Binding affinity to s(GATCCTAGGATC)2-DNA by fluorescence spectroscopy; assay type: nucleic-acid assay
Method in brief: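 Buffer 0.01 M phosphate pH 7.4, 0.1 M NaCl, 25.0 C, 1 cm quartz cuvettes. Fluorescence: excitation 339 nm, emission 450–500 nm. Dilution-corrected intensity change fitted to single-site binding for Kd; Kass taken as 1/Kd.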

[10] = Inhibition of Plasmodium falciparum falcipain 2
[11] = tested on: Heme; assay: Binding affinity to heme by UV-visible titration
Method in brief: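 Hematin monomer (FPIX-OH, 10 μM) in pH 5.5 HEPES-buffered 40% DMSO v/v at 25 C, titrated with ligand from 100 μM solution until above hematin concentration. Stirred 1 min per addition; spectra 230–500 nm, Soret change at 402 nm. Absorbance dilution-corrected, nonlinear fit for Kd; Kass calculated from Kd.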

[12] = tested on: Plasmodium falciparum; assay: Antiplasmodial activity against chloroquine-sensitive, mefloquine-resistant ring stage Plasmodium falciparum D6 infected in human red blood cells after 48 hrs; assay type: functional, organism-based; details: D6, 48 h
[13] = tested on: Plasmodium falciparum; assay: Antiplasmodial activity against chloroquine and pyrimethamine-resistant ring stage Plasmodium falciparum V1/S infected in human red blood cells after 48 hrs; assay type: functional, organism-based
[14] = Drug uptake in Plasmodium falciparum infected in human erythrocyte nucleus at 5 uM after 3 hrs by fluorescence microscopy; assay type: ADME, cell-based; method in brief: as §1
[15] = tested on: Plasmodium falciparum; assay: Resistance index, ratio of IC50 for chloroquine-resistant ring stage Plasmodium falciparum W2 to IC50 for chloroquine-sensitive ring stage Plasmodium falciparum 3D7; assay type: functional
Method in brief: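 W2 IC50 divided by 3D7 IC50. Both were measured by 48 h YOYO-1 flow-cytometric growth assay on sorbitol-synchronised 1% ring-stage cultures in human erythrocytes at 37 C under 3% O2.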

[16] = tested on: Nucleic Acid; assay: Binding affinity to s(GATCCTAGGATC)2-DNA by UV-visible spectrophotometry; assay type: nucleic-acid assay

Compound	IC50 [1] [nM]	Activity [2]	selectivity ratio [3]	Activity [4] [%]	IC50 [5] [nM]	IC50 [6] [nM]	inhibition [7] [%]	Drug uptake [8]	Ka [9] [×10⁶ /M]	IC50 [10] [nM]	Ka [11] [×10⁶ /M]	IC50 [12] [nM]	IC50 [13] [nM]	Drug uptake [14]	Ratio IC50 [15]	Ka [16] [×10⁶ /M]
C[n+]1c2ccccc2c(NC2CCNCC2)c2[nH]c3ccccc3c21.[Cl-]	23	inactive	1410	20	7900	62000	60	Active	0.74	6390	0.154	59	60	Active	0.7	
C[n+]1c2ccccc2cc2[n-]c3ccccc3c21.Cl [CRYPTOLEPINE HYDROCHLORIDE]	424	inactive	1.4		> 50000	1050		Active		38000	0.045	222	259	Active	2.9	0.25
